Measured values as given in ChEMBL document CHEMBL4138211, “Regio- and stereoselective synthesis of dispirooxindole-pyrrolocarbazole hybrids via 1,3-dipolar cycloaddition reactions: Cytotoxic activity and SAR studies” (Eur J Med Chem, 2018).
Active and inactive are the calls of the source. No cut-off for these calls is given here.

The compounds below were run on MCF7 (assay: Induction of apoptosis in human MCF7 cells assessed as membrane blebbing after 24 hrs by brightfield inverted light microscopic analysis). Conditions: not given.
Type: functional, cell-based

SMILES	Activity
O=C1Nc2ccccc2[C@]12N[C@H](c1ccccc1)[C@H](c1ccccc1)[C@@]21CCc2c([nH]c3ccc(Cl)cc23)C1=O	inactive
O=C1Nc2ccccc2[C@]12N[C@H](c1ccccc1)[C@H](c1ccccc1)[C@@]21CCc2c([nH]c3ccccc23)C1=O	inactive

The compounds below were run on MCF7 (assay: Induction of apoptosis in human MCF7 cells assessed as nuclear fragmentation after 24 hrs by DAPI staining-based fluorescence microscopic analysis). Conditions: not given.
Type: functional, cell-based
Summary of the method: (§1)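 Cells plated on glass coverslips and treated for 24 h, then fixed. Permeabilised with 0.2% Triton X-100 for 10 min at room temperature. DAPI applied for 3 min under a coverslip. Nuclei inspected by fluorescence microscopy for condensed chromatin and fragmentation, against untreated cells.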

SMILES	Activity
O=C1Nc2ccccc2[C@]12N[C@H](c1ccccc1)[C@H](c1ccccc1)[C@@]21CCc2c([nH]c3ccc(Cl)cc23)C1=O	Active
O=C1Nc2ccccc2[C@]12N[C@H](c1ccccc1)[C@H](c1ccccc1)[C@@]21CCc2c([nH]c3ccccc23)C1=O	Active

Each compound was assayed on MCF7 (assay: Induction of apoptosis in human MCF7 cells assessed as formation of floating cells after 24 hrs by brightfield inverted light microscopic analysis). Conditions: not given.
Type: functional, cell-based

SMILES	Activity
O=C1Nc2ccccc2[C@]12N[C@H](c1ccccc1)[C@H](c1ccccc1)[C@@]21CCc2c([nH]c3ccc(Cl)cc23)C1=O	inactive
O=C1Nc2ccccc2[C@]12N[C@H](c1ccccc1)[C@H](c1ccccc1)[C@@]21CCc2c([nH]c3ccccc23)C1=O	inactive

What follows are compounds tested on MCF7 (assay: Induction of apoptosis in human MCF7 cells by acridine orange/ethidium bromide staining-based fluorescence microscopic analysis). Conditions: not given.
Type: functional, cell-based
Summary of the method: (§2)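 Treated cells collected and washed in PBS (pH 7.2). Stained with a 1:1 AO/EtBr mixture (each dye […] in water) and held 2 min. Washed twice in PBS and viewed by fluorescence microscopy at 400× with 480 nm excitation. Green intact-membrane cells distinguished from orange/red membrane-damaged cells.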

SMILES	Activity
O=C1Nc2ccccc2[C@]12N[C@H](c1ccccc1)[C@H](c1ccccc1)[C@@]21CCc2c([nH]c3ccc(Cl)cc23)C1=O	inactive
O=C1Nc2ccccc2[C@]12N[C@H](c1ccccc1)[C@H](c1ccccc1)[C@@]21CCc2c([nH]c3ccccc23)C1=O	inactive

Each compound was assayed on A549 (assay: Induction of apoptosis in human A549 cells assessed as cell shrinkage after 24 hrs by brightfield inverted light microscopic analysis). Conditions: not given.
Type: functional, cell-based

SMILES	Activity
O=C1Nc2ccccc2[C@]12N[C@H](c1ccccc1)[C@H](c1ccccc1)[C@@]21CCc2c([nH]c3ccc(Cl)cc23)C1=O	inactive
O=C1Nc2ccccc2[C@]12N[C@H](c1ccccc1)[C@H](c1ccccc1)[C@@]21CCc2c([nH]c3ccccc23)C1=O	inactive

What follows are compounds tested on MCF7 (assay: Induction of apoptosis in human MCF7 cells assessed as damaged cell membranes by acridine orange/ethidium bromide staining-based fluorescence microscopic analysis). Conditions: not given.
Type: functional
Summary of the method: as §2

SMILES	Activity
O=C1Nc2ccccc2[C@]12N[C@H](c1ccccc1)[C@H](c1ccccc1)[C@@]21CCc2c([nH]c3ccc(Cl)cc23)C1=O	inactive
O=C1Nc2ccccc2[C@]12N[C@H](c1ccccc1)[C@H](c1ccccc1)[C@@]21CCc2c([nH]c3ccccc23)C1=O	inactive

These compounds were tested on A549 (assay: Induction of apoptosis in human A549 cells assessed as nuclear fragmentation after 24 hrs by DAPI staining-based fluorescence microscopic analysis). Conditions: not given.
Type: functional, cell-based
Summary of the method: as §1

SMILES	Activity
O=C1Nc2ccccc2[C@]12N[C@H](c1ccccc1)[C@H](c1ccccc1)[C@@]21CCc2c([nH]c3ccc(Cl)cc23)C1=O	inactive
O=C1Nc2ccccc2[C@]12N[C@H](c1ccccc1)[C@H](c1ccccc1)[C@@]21CCc2c([nH]c3ccccc23)C1=O	inactive

Each compound was assayed on MCF7 (assay: Induction of apoptosis in human MCF7 cells assessed as chromatin condensation after 24 hrs by DAPI staining-based fluorescence microscopic analysis). Conditions: not given.
Type: functional, cell-based
Summary of the method: as §1

SMILES	Activity
O=C1Nc2ccccc2[C@]12N[C@H](c1ccccc1)[C@H](c1ccccc1)[C@@]21CCc2c([nH]c3ccc(Cl)cc23)C1=O	Active

Each compound was assayed on MCF7 (assay: Induction of apoptosis in human MCF7 cells assessed as nuclear condensation by acridine orange/ethidium bromide staining-based fluorescence microscopic analysis). Conditions: not given.
Type: functional, cell-based
Summary of the method: as §2

SMILES	Activity
O=C1Nc2ccccc2[C@]12N[C@H](c1ccccc1)[C@H](c1ccccc1)[C@@]21CCc2c([nH]c3ccc(Cl)cc23)C1=O	inactive
O=C1Nc2ccccc2[C@]12N[C@H](c1ccccc1)[C@H](c1ccccc1)[C@@]21CCc2c([nH]c3ccccc23)C1=O	inactive

Each compound was assayed on MCF7 (assay: Induction of apoptosis in human MCF7 cells assessed as cell shrinkage after 24 hrs by brightfield inverted light microscopic analysis). Conditions: not given.
Type: functional, cell-based

SMILES	Activity
O=C1Nc2ccccc2[C@]12N[C@H](c1ccccc1)[C@H](c1ccccc1)[C@@]21CCc2c([nH]c3ccc(Cl)cc23)C1=O	inactive
O=C1Nc2ccccc2[C@]12N[C@H](c1ccccc1)[C@H](c1ccccc1)[C@@]21CCc2c([nH]c3ccccc23)C1=O	inactive

The compounds below were run on A549 (assay: Induction of apoptosis in human A549 cells assessed as formation of floating cells after 24 hrs by brightfield inverted light microscopic analysis). Conditions: not given.
Type: functional, cell-based

SMILES	Activity
O=C1Nc2ccccc2[C@]12N[C@H](c1ccccc1)[C@H](c1ccccc1)[C@@]21CCc2c([nH]c3ccc(Cl)cc23)C1=O	inactive
O=C1Nc2ccccc2[C@]12N[C@H](c1ccccc1)[C@H](c1ccccc1)[C@@]21CCc2c([nH]c3ccccc23)C1=O	inactive

What follows are compounds tested on MCF7 (assay: Antiproliferative activity against human MCF7 cells after 48 hrs by MTT assay). Conditions: not given.
Type: functional, cell-based
Summary of the method: (§3)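 Cells grown 1×10⁴/well for 48 h to about 75% confluence. Medium then replaced with fresh medium containing serially diluted compounds, followed by a further 48 h. MTT added for 4 h at 37 °C and formazan dissolved in DMSO for 10 min. OD read at 620 nm. IC50 taken from the viability–concentration survival curve. Three independent experiments, each in triplicate.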

SMILES	Activity
O=C1Nc2ccccc2[C@]12N[C@H](c1ccccc1)[C@H](c1ccccc1)[C@@]21CCc2c([nH]c3ccc(Cl)cc23)C1=O	Dose-dependent effect
O=C1Nc2ccccc2[C@]12N[C@H](c1ccccc1)[C@H](c1ccccc1)[C@@]21CCc2c([nH]c3ccccc23)C1=O	Dose-dependent effect

Same assay, conditions: MCF7, 48 h

IC50	SMILES
18 µM	O=C1Nc2ccccc2[C@]12N[C@H](c1ccccc1)[C@H](c1ccccc1)[C@@]21CCc2c([nH]c3ccc(Cl)cc23)C1=O
15 µM	O=C1Nc2ccccc2[C@]12N[C@H](c1ccccc1)[C@H](c1ccccc1)[C@@]21CCc2c([nH]c3ccccc23)C1=O

What follows are compounds tested on A549 (assay: Induction of apoptosis in human A549 cells assessed as membrane blebbing after 24 hrs by brightfield inverted light microscopic analysis). Conditions: not given.
Type: functional, cell-based

SMILES	Activity
O=C1Nc2ccccc2[C@]12N[C@H](c1ccccc1)[C@H](c1ccccc1)[C@@]21CCc2c([nH]c3ccc(Cl)cc23)C1=O	inactive
O=C1Nc2ccccc2[C@]12N[C@H](c1ccccc1)[C@H](c1ccccc1)[C@@]21CCc2c([nH]c3ccccc23)C1=O	inactive

Each compound was assayed on A549 (assay: Induction of apoptosis in human A549 cells by acridine orange/ethidium bromide staining-based fluorescence microscopic analysis). Conditions: not given.
Type: functional, cell-based
Summary of the method: as §2

SMILES	Activity
O=C1Nc2ccccc2[C@]12N[C@H](c1ccccc1)[C@H](c1ccccc1)[C@@]21CCc2c([nH]c3ccc(Cl)cc23)C1=O	inactive
O=C1Nc2ccccc2[C@]12N[C@H](c1ccccc1)[C@H](c1ccccc1)[C@@]21CCc2c([nH]c3ccccc23)C1=O	inactive

These compounds were tested on A549 (assay: Antiproliferative activity against human A549 cells after 48 hrs by MTT assay). Conditions: not given.
Type: functional, cell-based
Summary of the method: as §3

SMILES	Activity
O=C1Nc2ccccc2[C@]12N[C@H](c1ccccc1)[C@H](c1ccccc1)[C@@]21CCc2c([nH]c3ccc(Cl)cc23)C1=O	Dose-dependent effect
O=C1Nc2ccccc2[C@]12N[C@H](c1ccccc1)[C@H](c1ccccc1)[C@@]21CCc2c([nH]c3ccccc23)C1=O	Dose-dependent effect

Same assay, conditions: A549, 48 h

IC50	SMILES
15 µM	O=C1Nc2ccccc2[C@]12N[C@H](c1ccccc1)[C@H](c1ccccc1)[C@@]21CCc2c([nH]c3ccc(Cl)cc23)C1=O
17 µM	O=C1Nc2ccccc2[C@]12N[C@H](c1ccccc1)[C@H](c1ccccc1)[C@@]21CCc2c([nH]c3ccccc23)C1=O
